Source: PubChem BioAssay
Shown are actives, neighbours in structure and some others; about 3.3% of the full set was active somewhere.
PfM18AAP inh-1 – blocks P. falciparum M18 aspartyl aminopeptidase; recombinant PfM18AAP, H-Glu-NHMec fluorogenic cleavage; inhibition, % at 7.35 µM; hit rate 1.2% among 290,000; AID 1822;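 active = inhibition above the campaign mean inhibition over all tested compounds plus 3 SD, cut at about 28% in these data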;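 note: 0% = plate median of test compound wells and 100% = 2 mM ZnCl2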
Arr AP2 block – inhibitors of human beta-arrestin and AP2 interaction; FITC-arrestin peptide / GST-AP2 beads, flow cytometry; AP2 beta2 appendage carries R879A mutation; inhibition, % at 10 µM; hit rate 0.31% among 340,000;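 active = inhibition above a set limit, near 3 SD of compounds lacking own fluorescence, cut at about 54% in these data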;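 note: plate controls were DMSO wells for no effect and 5 µM unlabelled arrestin peptide for full effect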
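system = GST-tagged AP2 beta2-adaptin appendage (R879A) on 4 µm glutathione beads | reagent = FITC-labelled arrestin peptide probe, 50 nM final | schedule = compound with beads 12 min RT, then probe 1 h RT | signal = HyperCyt-sampled flow cytometry, FL1 channel, ex 488/em 535 nm | read-out = percent response from loss of bead-bound FITC fluorescence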
Lipid droplet – hepatic lipid droplet formation modulation; AML12 mouse hepatocytes, oleate lipid droplets, BODIPY imaging; inhibition, % at 6.5 µM; hit rate 0.4% among 240,000; AID 1656;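 active = lipid droplet intensity inhibited by at least 50%, with more than 500 cells counted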
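Assay system: AML12 mouse liver cells | Compound dosing: One dose, 6.5 µM compound | Read-out basis: Droplet intensity reduction, % inhibition | Measured by: Fluorescence imaging, 20x objective, two fields per well | Schedule: Overnight treatment with compound plus oleate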
CendR NRP1 mod – modulators of CendR peptide binding to human neuropilin-1. FAM-RPARPAR peptide binding to NRP-1, fluorescence polarization. inhibition, % at 25 µM. hit rate 0.85% among 360,000. AID 602438;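 active = inhibition or corrected inhibition above about 18%, plus a signal ratio from 0.5 to 1.5, limit read from the data, passing the limit was not always enough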
HTR2A ag – activates the mouse 5-HT2A serotonin receptor. hit rate 0.66% among 360,000. P35363. activation, % at 7.6 µM. CHO-K1 mHTR2A beta-arrestin complementation, luminescence; percent of 30 µM serotonin response;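 active = activation above a run cutoff, the mean activation of all tested compounds plus 3 SD, cut at about 14% in these data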;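 note: 0% = plate median of compound wells and 100% = 30 µM serotonin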
Target sequence (P35363 whole entry, looked up): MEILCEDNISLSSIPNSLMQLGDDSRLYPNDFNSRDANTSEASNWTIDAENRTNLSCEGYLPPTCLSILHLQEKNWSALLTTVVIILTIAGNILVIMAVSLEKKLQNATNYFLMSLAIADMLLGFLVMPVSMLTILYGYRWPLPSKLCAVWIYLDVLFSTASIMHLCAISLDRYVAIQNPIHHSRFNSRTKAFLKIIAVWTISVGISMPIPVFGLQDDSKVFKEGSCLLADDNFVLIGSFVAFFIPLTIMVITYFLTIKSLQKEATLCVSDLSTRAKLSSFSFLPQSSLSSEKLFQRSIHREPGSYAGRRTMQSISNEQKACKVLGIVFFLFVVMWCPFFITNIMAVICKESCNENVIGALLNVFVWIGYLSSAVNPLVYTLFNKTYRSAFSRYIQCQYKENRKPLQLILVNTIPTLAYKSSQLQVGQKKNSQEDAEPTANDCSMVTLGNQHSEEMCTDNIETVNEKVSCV
sPLA2-III inh – Blocks human group III sPLA2 activity | Q9NZ20 | QFRET BODIPY PC-A2 liposome hydrolysis, fluorescence | inhibition, % at 12.2 µM | hit rate 0.56% among 370,000;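 active = inhibition above mean plus 3 SD of compounds lying within the high and low control bounds, cut at about 19% in these data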;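 note: 0% = median of test compound wells and 100% = no enzyme DMSO wells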
PfM18AAP inh-2 – confirmation of Plasmodium falciparum M18 aspartyl aminopeptidase inhibitors; recombinant PfM18AAP, H-Glu-NHMec fluorogenic cleavage; shares compounds with PfM18AAP inh-1; AID 2170; hit rate 28% among 2,400; inhibition, % at 7.35 µM;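 active = mean inhibition over replicate wells above the hit cutoff set for the earlier primary screen, cut at about 29% in these data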;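 note: 0% = median of test compound wells and 100% = 2 mM ZnCl2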
CTSL1 counter – counter-screen for PFM18AAP inhibitors: confirmation of human cathepsin L inhibitors. shares compounds with PfM18AAP inh-1. purified cathepsin L1, Z-Leu-Arg-MCA fluorescence. inhibition, % at 5.96 µM. 2,400 tested, under 10 active. AID 2178;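 active = average inhibition across replicates above the hit cutoff set in the earlier primary screen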;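 note: 0% = median of test compound wells and 100% = Z-Phe-Ala-diazomethylketone 1 µM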
Numbers without * were called inactive; x = no result shown.

SMILES	PfM18AAP inh-1	Arr AP2 block	Lipid droplet	CendR NRP1 mod	HTR2A ag	sPLA2-III inh	PfM18AAP inh-2	CTSL1 counter
O=C(O)c1cccc(CN2C(=O)SC(Nc3cccc4ccccc34)C2=O)c1 (stereo not given)	34*	12	-16	-20	0	-15	-65	5
CCCN1CCc2c(sc(NC(=O)C3CCN(S(=O)(=O)c4cccs4)CC3)c2C(N)=O)C1	x	44	x	-3	-3	-15	x	x
O=C(CSc1nnnn1-c1ccc(Cl)cc1)NC1CCS(=O)(=O)C1 (stereo not given)	x	-5	x	-3	1	1	x	x
Nc1ccccc1Nc1cc(-c2ccccc2)[nH]n1	39*	14	-1	-16	4	-6	-27	4
CC(=S)/C=C1\Sc2ccccc2N1C	37*	-10	x	-16	-5	3	5	5
COc1ccc(/C=C/c2ccc3ccccc3[n+]2C)cc1OC	9	-3	x	-10	-9	x	x	x
O=C(NNc1nc2ccccc2s1)C1CC1	56*	-2	x	-1	-3	-3	24	-3
Cc1cnc(SCCc2ccncc2)nc1C	62*	x	-18	x	x	x	-8	-1
CCCC(=O)N(c1ccc2oc(=O)sc2c1)S(=O)(=O)c1cccs1	37*	1	x	16	4	-31	-14	-1
Cc1cc(C(=O)N2CCCC(N3CCN(c4cccc(C(F)(F)F)c4)CC3)C2)nn1C (stereo not given)	-3	-5	-1	5	-10	2	x	x
Cc1cc(C)n2c(Nc3c(C)cccc3C)c(-c3cccnc3)nc2n1	x	x	x	-13	1	6	x	x
CCOC(=O)c1sc(N)c(C(=O)Nc2ccccc2)c1C	40*	7	19	6	1	5	5	1
COc1ccc(-n2nnnc2SCC(=O)c2ccc(O)c(O)c2)cc1	35*	8	-17	-58	-3	-10	30*	-4
COc1ccc([C@H]2N[C@]3(CCCN(Cc4ccccc4)C3=O)[C@H]3C(=O)N(Cc4ccccc4)C(=O)[C@@H]23)cc1	x	x	x	2	-1	-1	x	x
CCOc1ccc(NC(=O)CN(C)C2=NS(=O)(=O)c3ccccc32)cc1	x	x	x	-12	-1	2	x	x
CCOc1ccc(CCNC(=O)c2nnc(CS(=O)(=O)c3ccccc3)o2)cc1OCC	1	5	2	-6	-5	-33	x	x
Cc1ccc(C2C3=C(CCCC3=O)Nc3[nH]c(=S)[nH]c(=O)c32)cc1 (stereo not given)	40*	11	x	-14	-2	9	38*	4
COc1ccc(/C=N/Nc2nnc(C)n2N)cc1OC	26	-10	-10	-1	0	2	x	x
COc1ccc2cc(C(=O)N3CCCCCC3)sc(=O)c2c1OC	5	-8	x	6	-1	-2	x	x
COc1ccc(-c2oc3ccccc3c2C#Cc2cncn2C)cc1	x	22	x	9	-8	-8	x	x
CC(=O)Nc1ccc(NC(=O)C(C)Sc2nc3ccccc3c(=O)n2CC2CCCO2)cc1 (stereo not given)	x	-11	x	4	1	14	x	x
Cc1noc(C)c1S(=O)(=O)NC(=O)C1(C)CCN1C(=O)Cc1ccc(Cl)cc1Cl (stereo not given)	x	x	x	1	0	-4	x	x
C=C(C)c1cccc(C(C)(C)NC(=O)NNC(=O)c2ccccc2O)c1	40*	31	-9	2	-1	-11	-10	0
CC(C)NC[C@@H](O)c1ccc(O)c(O)c1	61*	6	6	14	2	2	56*	-2
O=C(CSc1nc2cc(S(=O)(=O)N3CCOCC3)ccc2o1)Nc1c(F)cccc1F	32*	4	4	-26	6	1	3	-1
SMILES	PfM18AAP inh-1	Arr AP2 block	Lipid droplet	CendR NRP1 mod	HTR2A ag	sPLA2-III inh	PfM18AAP inh-2	CTSL1 counter
O=S(=O)(c1ccc(NC(=S)N/N=C/c2ccc(O)c(O)c2)cc1)N1CCOCC1	57*	2	-8	-46	-6	-3	34*	-1
CC1CCN(C(=O)CSc2nc3[nH]ncc3c(=O)[nH]2)CC1	33*	8	11	3	0	5	-26	-7
Clc1ccccc1-c1csc(Nc2cccnc2)n1	39*	-9	2	0	-5	10	-46	1
CCCCOCCCNC(=O)C[C@H]1C[C@@]2(C(=O)OC)C(=C[C@H](C(C)C)O[C@@H]2C2CC2)N(Cc2cccc3ccccc23)C1=O	x	x	x	x	x	-8	x	x
COCCCN(C(=O)Cc1ccc(S(=O)(=O)N2CCOCC2)s1)c1c(N)n(Cc2ccccc2)c(=O)[nH]c1=O	x	-14	x	-4	9	9	x	x
Cc1ccc(C2(C)NC(=O)N(CC(=O)Nc3cc(S(=O)(=O)N4CCOCC4)ccc3OC(C)C)C2=O)cc1 (stereo not given)	x	-12	x	7	-2	-10	x	x
CCOC(=O)c1ccc(N2C(=O)CC(Sc3ncccn3)C2=O)cc1 (stereo not given)	0	-8	-1	6	-4	-8	x	x
COc1ccc(OCCCC(=O)Nc2ccc3c(c2)OCCO3)cc1	3	1	8	11	0	-10	x	x
COc1cccc(Cn2cnc(-c3ccccc3OC)c2-c2cc(C)cc(C)c2)c1	x	x	x	-2	-1	-6	x	x
CCc1nc2c(OCc3ccc(Cl)cc3)cccn2c1N(C)C(=O)c1ccco1	x	x	x	-9	9	2	x	x
O=C(OCC1CCCN2CCCCC12)c1ccc2c(c1)OCO2 (stereo not given)	35*	16	x	0	3	4	10	-8
CC(C)NC(=O)Nc1ccc2c(c1)C(=O)N([C@H](C)CO)C[C@H](C)[C@@H](CN(C)S(C)(=O)=O)O2	x	-8	x	12	-1	10	x	x
O=S(=O)(Nc1cc(Sc2ncn[nH]2)c(O)c2ccccc12)c1ccccc1	38*	32	-39	18	1	-13	-202	-3
CC1(C)CC(=O)C=C(NNC(=O)c2ccc(N)cc2)C1	48*	10	-2	-1	4	1	19	3
O=C1C2C(c3cccc(/C=C/c4ccccc4)c3)CC=CC2C(c2ccc3ccccc3c2)N1Cc1ccccc1 (stereo not given)	x	-8	-8	12	2	5	x	x
Cc1cccc(Nc2nc(N)c([N+](=O)[O-])c(N3CCN(C)CC3)n2)c1	-4	17	-2	13	-2	10	x	x
CC1CC(C)(C)CC2(C1)NC(=S)N(c1ccccc1)N2 (stereo not given)	36*	1	16	0	0	3	-48	-14
CC(C)(C)c1cc(C(=O)CCN2CCOCC2)cc(C(C)(C)C)c1O	-8	6	-17	1	-7	16	x	x
Cc1ccc(-c2n[nH]c(=S)n2/N=C/c2ccc(C(=O)O)cc2)cc1	36*	1	x	-6	9	8	10	-4
CC(C)Oc1ccc(-c2nn(-c3ccccc3)cc2/C=c2\sc3ncnn3c2=O)cc1	58*	x	10	x	x	x	-17	3
COc1cc(/C=C2/C(=N)N3C(=NC2=O)SN=C3S(C)(=O)=O)ccc1OS(=O)(=O)c1ccccc1	10	x	17	x	x	x	x	x
